Tests used:
KOR = KOR (Mus musculus, UniProt P33534); assay: Radioligand competition binding assay, KOR
DOR = DOR (Mus musculus, UniProt P32300); assay: Radioligand competition binding assay, DOR
mice = assay: Warm-water tail immersion assay; format: in vivo, mouse; conditions: for Antinociception effect (% MPE): 10 mg/kg s.c., 56 °C
How it was run: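 Male Swiss-Webster mice (23–35 g, 7–8 weeks), n = 5 per group. Single test-compound dose of 10 mg/kg given subcutaneously at time 0. Tail-flick latency measured in water at 56 ± 0.1 °C. Saline served as negative control and morphine as positive control. Response expressed as % maximum possible effect, reported as mean ± SD.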

MOR [1] = target: T1, MOR (Mus musculus, UniProt P42866); assay: Radioligand competition binding assay, MOR; conditions: for Selectivity δ/μ: ratio of Ki values DOR/MOR; for Selectivity κ/μ: ratio of Ki values KOR/MOR
MOR [2] = target: T1, MOR; conditions: low MOR-expressing CHO cells and mouse thalamus; cited from earlier work
morphine-pelleted mice = assay: Opioid withdrawal study in chronic morphine-pelleted mice; format: in vivo, mouse; conditions: 1 mg/kg s.c.

| Structure (SMILES) | Ki (DOR) [µM] | Antinociception effect (% MPE) (mice) | Selectivity κ/μ (MOR [1]) | also measured |
| --- | --- | --- | --- | --- |
| O=C(N[C@@H]1CC[C@@]2(O)[C@H]3Cc4ccc(O)c5c4[C@@]2(CCN3CC2CC2)[C@H]1O5)c1cccc2c(Cl)c[nH]c12 [Compound 7, 17-Cyclopropylmethyl-3,14β-dihydroxy-4,5α-epoxy-6β-(3-chloro-indole-7-carboxamido)morphinan] | 0.00443 ± 0.00106 | noticeable antinociception |  | Ki (KOR): 0.00033 ± 5e-05 µM |
| O=C(N[C@@H]1CC[C@@]2(O)[C@H]3Cc4ccc(O)c5c4[C@@]2(CCN3CC2CC2)[C@H]1O5)c1cccc2c([N+](=O)[O-])c[nH]c12 [Compound 9, 17-Cyclopropylmethyl-3,14β-dihydroxy-4,5α-epoxy-6β-(3-nitro-indole-7-carboxamido)morphinan] | 0.0256 ± 0.00806 | noticeable antinociception |  |  |
| Cc1c[nH]c2c(C(=O)N[C@@H]3CC[C@@]4(O)[C@H]5Cc6ccc(O)c7c6[C@@]4(CCN5CC4CC4)[C@H]3O7)cccc12 [Compound 13, 17-Cyclopropylmethyl-3,14β-dihydroxy-4,5α-epoxy-6β-(3-methyl-indole-7-carboxamido)morphinan] | 0.0279 ± 0.00593 | noticeable antinociception | 2.2 | Selectivity δ/μ (MOR [1]): 61.3 |
| N#Cc1c[nH]c2c(C(=O)N[C@H]3CC[C@@]4(O)[C@H]5Cc6ccc(O)c7c6[C@@]4(CCN5CC4CC4)[C@H]3O7)cccc12 [Compound 25, 17-Cyclopropylmethyl-3,14β-dihydroxy-4,5α-epoxy-6α-(3-cyano-indole-7-carboxamido)morphinan] | 0.0122 ± 0.0022 |  | 6.3 |  |
| O=C(N[C@H]1CC[C@@]2(O)[C@H]3Cc4ccc(O)c5c4[C@@]2(CCN3CC2CC2)[C@H]1O5)c1cccc2c([N+](=O)[O-])c[nH]c12 [Compound 26, 17-Cyclopropylmethyl-3,14β-dihydroxy-4,5α-epoxy-6α-(3-nitro-indole-7-carboxamido)morphinan] | 0.0216 ± 0.00257 |  | 9.2 | Selectivity δ/μ (MOR [1]): 20.3 |
| CC(=O)c1c[nH]c2c(C(=O)N[C@H]3CC[C@@]4(O)[C@H]5Cc6ccc(O)c7c6[C@@]4(CCN5CC4CC4)[C@H]3O7)cccc12 [Compound 28, 17-Cyclopropylmethyl-3,14β-dihydroxy-4,5α-epoxy-6α-(3-acetyl-indole-7-carboxamido)morphinan] | 0.0109 ± 0.00158 |  |  | Ki (KOR): 0.00639 ± 0.00107 µM |
| Cc1c[nH]c2c(C(=O)N[C@H]3CC[C@@]4(O)[C@H]5Cc6ccc(O)c7c6[C@@]4(CCN5CC4CC4)[C@H]3O7)cccc12 [Compound 30, 17-Cyclopropylmethyl-3,14β-dihydroxy-4,5α-epoxy-6α-(3-methyl-indole-7-carboxamido)morphinan] | 0.0138 ± 0.00402 |  |  | Blockage of the morphine-mediated antinociception (mice; 10 mg/kg s.c. in the presence of morphine (10 mg/kg)): different degrees of inhibition of morphine’s antinociceptive effect |
| O=C(N[C@@H]1CC[C@@]2(O)[C@H]3Cc4ccc(O)c5c4[C@@]2(CCN3CC2CC2)[C@H]1O5)c1ccncc1 [NAP, 17-Cyclopropylmethyl-3,14β-dihydroxy-4,5α-epoxy-6β-[(4′-pyridyl)carboxamido]morphinan] |  |  |  | Shift of DAMGO concentration effect curve (MOR [2]): parallel rightward shift in the concentration effect curve of MOR full agonist DAMGO |
| O=C(N[C@H]1CC[C@@]2(O)[C@H]3Cc4ccc(O)c5c4[C@@]2(CCN3CC2CC2)[C@H]1O5)c1cc2ccccc2cn1 [NAQ, 17-cyclopropylmethyl-3,14β-dihydroxy-4,5α-epoxy-6α-(isoquinoline-3-carboxamido)-morphinan] |  |  |  | Shift of DAMGO concentration effect curve (MOR [2]): parallel rightward shift in the concentration effect curve of MOR full agonist DAMGO |
| C=CCN1CC[C@]23c4c5ccc(O)c4O[C@H]2C(=O)CC[C@@]3(O)[C@H]1C5 [NLX, naloxone, reference compound] |  |  |  | Withdrawal symptoms (morphine-pelleted mice): induced significant withdrawal symptoms |

From article PMC10546487 (Journal of medicinal chemistry, 2022)
